# High-throughput results deposited in PubChem BioAssay by Sanford-Burnham Center for Chemical Genomics.
# A selection: hits, their analogues and other compounds. The true share with any hit is near 2.3%.
# Scp-1 inhibitor – inhibitors of human Scp-1 phosphatase; AID 493091; 340,000 compounds, 0.88% hits; Recombinant Scp1, phosphopeptide, malachite green phosphate absorbance; inhibition, % at 20 µM;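 active = inhibition above about 50% at 20 µM, limit read from the data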
#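 Assay system: SCP-1 catalytic fragment, aa 76-261 | Buffer or medium: Tris acetate buffer pH 5.5 with MgCl2 and Tween-20 | Compound: One concentration, 20 µM, with 1.0% DMSO | Also added: Phospho 17-mer peptide substrate | Signal: Absorbance at 630 nm | Incubation: 45 min enzyme reaction at room temperature | Measure: % inhibition of SCP-1 phosphate liberation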
# SUMO1-SIM PPI – modulators of human SUMO1-mediated protein-protein interactions. inhibition, % at 20 µM. SUMO1 binding to a labelled peptide, TR-FRET, 1 h. 360,000 compounds, 0.33% hits. AID 602429; in the data active = inhibition above about 37%
# DNMT1 block – inhibitors of human DNMT1; DNMT1 molecular beacon, Hinp1I cleavage, fluorescence; inhibition (reported as % activation of signal), % at 10 µM; 360,000 compounds, 0.83% hits; in the data active = inhibition above about 50%
# Target sequence (P26358 504-1616 limits assumed): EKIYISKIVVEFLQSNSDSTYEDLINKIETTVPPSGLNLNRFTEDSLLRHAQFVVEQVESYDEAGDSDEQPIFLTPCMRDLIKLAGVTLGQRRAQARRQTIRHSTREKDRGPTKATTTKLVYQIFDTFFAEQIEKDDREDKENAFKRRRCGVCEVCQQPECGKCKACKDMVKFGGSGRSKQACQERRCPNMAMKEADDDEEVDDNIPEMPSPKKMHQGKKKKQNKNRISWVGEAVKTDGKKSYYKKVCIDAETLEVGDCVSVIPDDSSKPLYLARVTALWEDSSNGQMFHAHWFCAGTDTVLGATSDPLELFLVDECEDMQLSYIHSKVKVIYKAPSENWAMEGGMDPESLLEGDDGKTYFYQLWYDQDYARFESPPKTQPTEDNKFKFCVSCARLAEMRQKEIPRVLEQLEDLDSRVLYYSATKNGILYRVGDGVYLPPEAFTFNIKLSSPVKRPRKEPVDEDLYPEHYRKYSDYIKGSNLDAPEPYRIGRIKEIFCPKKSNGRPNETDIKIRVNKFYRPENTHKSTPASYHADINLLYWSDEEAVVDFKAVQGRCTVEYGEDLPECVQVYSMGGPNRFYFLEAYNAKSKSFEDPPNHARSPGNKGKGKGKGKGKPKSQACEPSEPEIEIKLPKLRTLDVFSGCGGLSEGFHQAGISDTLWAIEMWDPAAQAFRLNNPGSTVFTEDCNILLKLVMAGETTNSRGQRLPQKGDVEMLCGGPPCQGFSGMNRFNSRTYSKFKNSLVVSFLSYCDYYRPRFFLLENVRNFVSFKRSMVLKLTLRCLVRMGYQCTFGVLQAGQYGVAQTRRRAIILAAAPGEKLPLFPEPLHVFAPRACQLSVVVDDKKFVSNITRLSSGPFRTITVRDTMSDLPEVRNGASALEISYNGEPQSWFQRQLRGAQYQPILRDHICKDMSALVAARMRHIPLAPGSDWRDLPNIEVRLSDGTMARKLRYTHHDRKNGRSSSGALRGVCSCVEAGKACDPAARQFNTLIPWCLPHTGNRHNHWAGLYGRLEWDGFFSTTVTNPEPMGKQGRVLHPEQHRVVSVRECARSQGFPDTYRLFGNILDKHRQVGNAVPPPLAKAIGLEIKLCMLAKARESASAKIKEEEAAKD
# LMPTP block – LMPTP (human) inhibition | 360,000 compounds, 0.22% hits | P24666 | inhibition, % at 20 µM | AID 651560 | recombinant LMPTP-A, OMFP fluorogenic substrate, fluorescence intensity;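 active = compounds that cut the enzyme signal by at least half of the control window in the single-dose screen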
#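 Test system: LMPTP-A phosphatase enzyme. Amount: LMPTP-A at 0.625 nM final in the reaction. Reagent: OMFP substrate, 400 µM final. Times: 50 min at room temperature. Signal: endpoint fluorescence intensity from OMFP dephosphorylation. Read-out basis: % inhibition. Benchmarks: no-enzyme and uninhibited controls.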
# NadD inh – NadD (S. aureus) enzyme inhibition; inhibition, % at 20 µM; 360,000 compounds, 0.78% hits; purified NadD enzyme, colorimetric absorbance read-out; in the data active = inhibition above about 26%
# STEP inh – STEP (human) phosphatase inhibition; recombinant STEP, OMFP fluorogenic substrate, fluorescence; 360,000 compounds, 0.25% hits; P54829; inhibition, % at 20 µM;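 active = inhibition at 20 µM, scaled per plate between control wells, above about 37%, limit read from the data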
#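 Measure: Control-normalized % inhibition with plate pattern correction | Test system: STEP phosphatase, cell-free reaction | Medium: pH 6.0 Bis-Tris with DTT and Tween 20 | Technique: Fluorescence, 480/540 nm | Times: Reaction 20 min, ambient temperature | Doses: Single compound dose of 20 µM, 1% DMSO final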
# Scp1 confirm – Scp-1 (human) inhibition, single-dose confirmed; inhibition, % at 20 µM; shares compounds with Scp-1 inhibitor; recombinant SCP-1 catalytic domain, phosphate release, malachite green absorbance; AID 540281; 2,500 compounds, 61% hits
# Scp-1 MG ctr – interferes with malachite green readout, flagging false Scp-1 hits. shares compounds with Scp-1 inhibitor. Colorimetric interference counterscreen, malachite green absorbance 630 nm. apparent inhibition (interference), % at 20 µM. 2,500 tested, under 10 active;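 note: compounds added after enzyme reaction finished so only phosphate colour detection is probed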
# Scp1 DSF – Scp-1 (human) binding by thermal shift | thermal shift relative to vanadate control, % at 40 µM | shares compounds with Scp-1 inhibitor | Recombinant SCP1, Sypro Orange thermal shift Tm | 1,500 compounds, 25% hits;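 active = substances whose mean melting-temperature shift, as a percentage of the reference inhibitor's shift, reaches about 5.3%, limit read from the data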
# DNMT1 inh conf – DNMT1 inhibition confirmation, single concentration. AID 602385. 2,300 compounds, 8% hits. inhibition, % at 10 µM. DNMT1 molecular beacon HinP1I cleavage, fluorescence. shares compounds with DNMT1 block;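 active = average inhibition of at least 30% in the single-concentration confirmation test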
# Beacon interf – shows spectral interference in the DNMT1 beacon assay | shares compounds with DNMT1 block | DNMT1 molecular beacon spectral interference counterscreen, fluorescence 485/520 | activation (fluorescence interference), % at 10 µM | 2,300 compounds, 1% hits;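 active = activation of at least 30% at 10 µM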;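 note: DNMT1 catalytic domain with a HinP1I cleavage step and a FAM/dabcyl DNA beacon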
# STEP conf – confirmation of human STEP phosphatase inhibitors | recombinant STEP, OMFP fluorogenic substrate, fluorescence | inhibition, % at 20 µM | shares compounds with STEP inh | 520 compounds, 32% hits | AID 623866; call rule not given here
# Hits are given with their value; – = inactive; · = no result shown.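 Rule for the calls, unless noted: active = inhibition of at least 30% at 20 µM; inactive = the rest.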
SMILES,Scp-1 inhibitor,SUMO1-SIM PPI,DNMT1 block,LMPTP block,NadD inh,STEP inh,Scp1 confirm,Scp-1 MG ctr,Scp1 DSF,STEP conf,others
CCOc1ccc(C(=O)Nc2ccc(NC(=O)c3ccccc3)c(C)c2)cc1[N+](=O)[O-],78,–,–,–,–,44,59,–,–,–,
O=C1Nc2ccc3sc4ccccc4c3c2C1=O,93,55,–,77,–,96,79,–,8.0,53,
Cc1cc(/C=C2/C(=N)N3C(c4ccccc4)=CSC3=NC2=O)c(C)n1-c1ccc(Cl)cc1,–,–,–,–,–,–,·,·,·,·,
O=C(N/N=C/c1cc(Br)ccc1OC(=O)c1ccc(Br)cc1)c1ccncc1,–,–,–,–,–,–,·,·,·,·,
CC1CC(CC(=O)Nc2nc(-c3ccccc3)cs2)C(=O)O1 (configuration not stated),–,–,–,–,–,–,–,–,·,·,
Clc1ccc(Br)cc1-c1nc(-c2ccncc2)no1,102,–,–,72,–,65,35,–,–,–,
CCc1ccc(NC(=O)CS(=O)CC(=O)Nc2ccc(N3CCOCC3)cc2)cc1 (configuration not stated),79,–,–,63,–,72,88,–,–,–,
Cc1csc(=O)n1CC(=O)OCC(=O)NNC(=O)c1ccc(Cl)cc1,–,–,–,–,–,–,·,·,·,·,
O=C(N/N=C/c1cccc([N+](=O)[O-])c1)c1ccc(Br)cc1,98,–,–,65,–,73,86,–,–,17,
O=[N+]([O-])c1ccc(/C=N/n2c(-c3cccnc3)n[nH]c2=S)cc1,60,–,–,–,–,56,52,–,–,–,
O=C1CCCN1CCCNC(=S)Nc1cccc2ccccc12,–,–,–,–,–,55,–,–,·,–,
O=C(N/N=C/C(Br)=C/c1ccccc1)c1ccc([N+](=O)[O-])cc1,97,–,57,78,–,88,84,–,–,–,DNMT1 inh conf=–;Beacon interf=–
CCCCn1c(=O)[nH]c(=O)c2c1nc(-c1ccc(-c3ccccc3)cc1)n2C,–,–,–,–,–,–,·,·,·,·,
Cc1ccc(S(=O)(=O)N2CCC(C(=O)OCC(=O)N3CCCC(C)C3)CC2)cc1C (configuration not stated),–,–,–,–,–,–,·,·,·,·,
CCOc1ccc(N(CC(=O)NCc2cccnc2)S(=O)(=O)c2ccc(F)cc2)cc1,–,–,–,–,–,–,·,·,·,·,
Cc1ccc(C(=O)NNC(=O)CSc2nnc3c(n2)[nH]c2ccc(F)cc23)cc1,67,–,105,52,–,56,76,–,–,–,DNMT1 inh conf=–;Beacon interf=–
O=C(COC(=O)c1cc(=O)[nH]c2ccccc12)NC(=O)NC1CCCCC1,–,–,–,–,–,–,–,–,·,·,
Cc1cc2nc(-c3nnnn3C3CCCCC3)c(=O)[nH]c2cc1C,·,–,·,–,–,·,·,·,·,·,
O=C(NNC1OC(CO)C(O)C(O)C1O)c1cccc(Br)c1 (configuration not stated),–,–,–,–,–,–,–,–,·,·,
Cc1cccc(Nc2nnc(SCC(=O)c3c(N)n(C4CC4)c(=O)[nH]c3=O)s2)c1,–,–,–,–,–,–,·,·,·,·,
COc1ccccc1Nc1nc(-c2ccc3c(c2)NC(=O)CO3)cs1,–,–,–,–,–,–,·,·,·,·,
CCCCCCCCN1C(=O)[C@H](CC(=O)N2CCC(c3ccccc3)CC2)C[C@@]2(C(=O)OC)CC(C)(C)CC=C12,·,–,·,–,·,·,·,·,·,·,
O=C1c2nccnc2C(=O)N1Cc1ccccc1,–,–,–,–,–,–,·,·,·,·,
CCOc1cc(/C=N/NC(=O)c2cc3c(ccc4ccccc43)o2)ccc1O,–,–,–,–,–,–,·,·,·,·,
Cc1ccc(Oc2nnc(-c3ccccc3)c3ccccc23)cc1,–,–,–,–,–,–,·,·,·,·,
SMILES,Scp-1 inhibitor,SUMO1-SIM PPI,DNMT1 block,LMPTP block,NadD inh,STEP inh,Scp1 confirm,Scp-1 MG ctr,Scp1 DSF,STEP conf,others
Cc1cc(C)n2c(Nc3ccc4c(c3)OCCO4)c(CCc3ccccc3)nc2n1,·,–,·,–,–,·,·,·,·,·,
CC(=O)Oc1ccc(/C=N\NC(=O)c2cc3c(ccc4ccccc43)o2)cc1,92,–,–,–,–,90,69,–,–,–,
C/C(=N\NC(=O)c1ccccc1O)c1ccc(NC(=O)Cc2ccccc2)cc1,101,–,–,59,–,84,84,–,–,79,
CCc1c(C)[nH]n(-c2ccc(Oc3ccccc3)c(S(=O)(=O)O)c2)c1=O,79,–,66,–,–,53,80,–,–,36,
O=C(N/N=C/c1cc(Br)c(Br)o1)c1cc2ccccc2o1,111,–,–,–,–,56,61,–,–,–,
COC(=O)/C=C1\OCc2cccc(C)c21,·,–,·,–,·,·,·,·,·,·,
O=C(Nn1c(-c2ccc(Br)cc2)nc2ccccc2c1=O)c1ccc([N+](=O)[O-])cc1,–,–,–,–,–,–,·,·,·,·,
N#C/C(=C\c1ccc(OCc2ccc(F)cc2)cc1)C(=O)Nc1cccc(C(=O)O)c1,93,–,–,–,–,92,74,–,–,–,
O=Cc1cn(-c2ccccc2)nc1-c1cc2cc(O)ccc2oc1=O,64,44,–,55,–,60,53,–,–,79,
O=C(N/N=C/c1ccc(OC(=O)c2cccs2)cc1)c1cccc(F)c1,95,–,64,68,–,43,77,–,–,28,DNMT1 inh conf=–;Beacon interf=–
Cn1cnc2c(cnn2C)c1=O,–,–,–,–,–,–,·,·,·,·,
CCCNC(=O)C1(C)CCCN(C(=O)c2ccc(F)c(Cl)c2)C1 (configuration not stated),·,–,–,–,–,–,·,·,·,·,
Cc1ccc(-n2c(C)nc3oc4ccccc4c(=O)c3c2=O)cc1,68,–,99,61,–,49,61,–,–,85,DNMT1 inh conf=–;Beacon interf=–
COc1ccc(NC(=O)/C(C#N)=C\c2ccc(OCc3ccc(C(=O)O)cc3)c(OC)c2)cc1,75,–,–,76,–,89,62,–,–,–,
